Test results: ChEMBL document CHEMBL4513216, “Probing the Open Global Health Chemical Diversity Library for Multistage-Active Starting Points for Next-Generation Antimalarials” (ACS Infect Dis, 2020)

Experiment: Toxicity liver stage against HepG2, at 10uM
Assay type: cell-based
Parameters: test concentration 10 uM, cell line HepG2-A16-CD81EGFP
Details: human, HepG2-A16-CD81EGFP cells; read-out: INHIBITION
Procedure, shortened: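 Uninfected HepG2-A16-CD81EGFP cells, 3 × 10^3 per well, 1536-well, plated on prespotted compound at 10 μM final, parasite-free screening media added to match infected plates; puromycin 10 μM positive, DMSO 0.5% negative; run in parallel with 48 h PbLuc assay at 37 °C, 5% CO2; viability by CellTiter-Glo luminescence, normalized to controls.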

Row | SMILES | cytotoxicity at 10 µM
1 | COCC(=O)N[C@H](C)c1onc(-c2ccc(F)cc2)c1C(=O)O | -8.15%
2 | CCCC(O)CN1CCC(=O)N(CC)Cc2cc3c(cc21)OCO3 (configuration not stated) | -18.5%
3 | O=C1CCNc2cc3c(cc2CN1Cc1ccco1)OCO3 | 6.36%
4 | CCN1Cc2cc(F)ccc2N(C(=O)C2CCC2)CCC1=O | -41.2%
5 | Cc1cc2ccccc2n1CC(=O)N[C@@H](C)C(=O)O | 0.77%
6 | Cc1cc(C)nc(N2CCC(C(=O)Nc3n[nH]c(CC(C)C)n3)CC2)n1 | 5.61%
7 | Cn1cnnc1SCCCNC(=O)Nc1ncccn1 | 0.252%
8 | COc1ccc(CC(C)(O)CNC(=O)NCc2cccs2)cc1 (configuration not stated) | 5.62%
9 | COC(=O)N1CCc2ccccc2C1C(=O)NCc1ccco1 (configuration not stated) | -1.94%
10 | CN(C)C(=O)COCC1CN(CC2CCOCC2)Cc2ncn(C)c21 (configuration not stated) | 1.03%
11 | Cc1csc([C@H]2C[C@@H]3CCN(C(=O)c4ccnnc4)C[C@H]3O2)n1 | -1.95%
12 | CCc1c(C)n(CC(C)=O)c2nc3ccccc3n2c1=O | 5.44%
13 | O=C1CC(c2ccccc2F)c2c(n3ccsc3nc2=O)N1 (configuration not stated) | -5.93%
14 | CC(c1cc(O)nc(NC2CCCC2)n1)n1ncc2ccccc2c1=O (configuration not stated) | 22.9%
15 | CCn1ncc(S(=O)(=O)N[C@@H]2CC[C@@H](n3ccnc3)[C@@H]2O)c1C | -3.4%
16 | CCN(Cc1cccnc1)CC1(C)Cc2c(N)nc(N)nc2O1 (configuration not stated) | 0.705%
17 | Cc1ccc(C2CSCCN2C(=O)NCc2cccnc2)cc1 (configuration not stated) | 5.48%
18 | CCC(C)Oc1cc(C(=O)N(c2cccnc2)C(C)C)ccn1 (configuration not stated) | 8.77%
19 | COc1cc(NC(=O)N(C)CCC2CC2)ncn1 | -1.3%
20 | Cn1nc(Br)c2c(=O)n(CCc3ccccc3)cnc21 | -1.4%
21 | N#CC1(NC(=O)c2nccc3ccccc23)CCSCC1 | 8.8%

Row | SMILES | cytotoxicity at 10 µM
22 | Cc1cc(Cn2c(=O)c3c(C(F)(F)F)cc(C)nc3n2C)on1 | -0.976%
23 | CCOc1ccc(Cl)cc1CCNC(=O)Cn1nc(C)ccc1=O | -3.91%
24 | O=C(CCn1ccnn1)N1CCCC(n2cncn2)C1 (configuration not stated) | -1.26%
25 | COC1CCN(c2ccc(F)cc2CN(C)S(C)(=O)=O)CC1 | -12.5%
26 | Cc1cc(NCCC(=O)NC2CCCC2)nc(-c2ccncc2)n1 | 2.25%
27 | CNC(=O)CC1CCN(C(=O)NCC2(c3ccccc3F)CC2)CC1 | 4.27%
28 | CC1CCN(C)c2ccccc2N1C(=O)c1ccc(=O)n(C)n1 (configuration not stated) | 1.53%
29 | Cc1nnc(C(NS(=O)(=O)c2cc(F)c(C)cc2F)C(C)C)[nH]1 (configuration not stated) | -5.19%
30 | CC(NC(=O)CCS(=O)(=O)C1CCCC1)c1nc(-c2ccccc2)c[nH]1 (configuration not stated) | 1.05%
31 | O=C(CCC1CCCO1)NCc1ccc(Br)cc1F (configuration not stated) | 1.6%
32 | c1cnn(CCNCc2cnc(N3CCOCC3)nc2)c1 | -1.73%
33 | CC(C(=O)Nc1cccc(Cl)c1)N1CCN(Cc2ncc[nH]2)CC1 (configuration not stated) | -8.64%
34 | CN(CC1CCCN(S(C)(=O)=O)C1)c1cnn(C)c1 (configuration not stated) | 2.56%
35 | CNS(=O)(=O)c1csc(C(=O)N(C)Cc2sccc2C)c1 | 16.4%
36 | CN(Cc1cccs1)C(=O)Cn1cc(NC(=O)C(C)(C)C)cn1 | -3.52%
37 | Cc1ccc(CNCc2nnc3n2CCCC3C(F)(F)F)o1 (configuration not stated) | 19.5%
38 | CCc1nc(CNC(=O)Nc2ccc(C(=O)NC)cc2C)cs1 | 16.4%
39 | CC(C)S(=O)(=O)NCC1CCCN(C(=O)c2cccnc2)C1 (configuration not stated) | -7.16%
40 | COC[C@H]1CC[C@H]2[C@H](CCN2S(=O)(=O)c2ccccc2)O1 | -1.45%
41 | O=C(c1ccnnc1)N1C[C@H](OCC2CCOCC2)[C@H]2OCCC[C@H]21 | 3.86%
42 | Cc1nc(CN2C(=O)CC[C@H]3[C@@H]2CCN3C(=O)c2ccsc2)cs1 | 1.8%

Row | SMILES | cytotoxicity at 10 µM
43 | Cc1nccn1Cc1nnc(C2CCCN(c3ncccn3)C2)n1C (configuration not stated) | -3.09%
44 | CCCN1CCCn2nc(CNC(=O)CN(C)C3CCCC3)cc2C1 | -0.992%
45 | COC1CCCOC12CCN(C(=O)NCc1ccco1)CC2 (configuration not stated) | -15.3%
46 | CC(C)=CCN1CC2(CCN(Cc3ncc[nH]3)CC2)CC1=O | -10.8%
47 | CSc1cccc(CN(C)C(=O)Cn2ncc(N(C)C)cc2=O)c1 | 0.0849%
48 | OC1(CNCCc2csc(-c3cccnc3)n2)CCNC1 (configuration not stated) | 2.76%
49 | CSc1ncccc1C(=O)N(C)C(C)Cc1ccccn1 (configuration not stated) | 2.28%
50 | Cc1ccc(C(=O)N2CCC3(CC2)C(=O)NCCN3C)cc1O | -0.081%
51 | Cc1ccc(CCNC(=O)CC2COCCN2S(=O)(=O)N(C)C)o1 (configuration not stated) | 3.39%
52 | O=C1NCC2(CCCN(C(=O)Cn3nc4ccccc4n3)CC2)O1 (configuration not stated) | -3.45%
53 | O=C(NCCc1c[nH]cn1)c1ccc(S(=O)(=O)NC2CCOC2)cc1 (configuration not stated) | -1.91%
54 | CCNC(=O)C(C)Oc1ccc(N(C)S(C)(=O)=O)cc1 (configuration not stated) | 1.07%
55 | COc1ccc(CC2(CO)CCN(c3cc(C(N)=O)ccn3)CC2)cc1 | -2.41%
56 | O=C(NCc1cc(O)ncn1)C1COc2ccccc2C1 (configuration not stated) | -9.76%
57 | COc1ccc(OCCN2CCCN(Cc3noc(C)n3)CC2)cc1 | -6.12%
58 | CC(C)Oc1ccc(C(=O)N2CCCC2c2cnn(C)c2)cn1 (configuration not stated) | -6.37%
59 | CCc1cnc(CN(C)C2CCN(Cc3nnc(C4CC4)n3C)C2)o1 (configuration not stated) | -5.09%
60 | CSCCC(=O)N1CCCN(Cc2cnn(C(C)C)c2)CC1 | -25.3%
61 | CCOc1ccc(CNC(C)c2ccc3[nH]c(=O)[nH]c3c2)cc1 (configuration not stated) | -7.79%
62 | OCCN1CCC(CNCc2ccccc2OC(F)(F)F)CC1 | -13.7%
63 | Cc1cnn(CC2CCCN2Cc2cc(C)on2)c1 (configuration not stated) | -8.51%

Row | SMILES | cytotoxicity at 10 µM
64 | CN(C)c1ccc(C(=O)Nc2cn[nH]c2)cc1 | -0.279%
65 | CN(Cc1ccco1)C(=O)NC1CCCN(c2ncccn2)C1 (configuration not stated) | -13.6%
66 | COCCOc1ccc(NC(=O)C2CC(=O)N(CC3CC3)C2)cn1 (configuration not stated) | -30.7%
67 | COCCOc1ccc(NC(=O)C2CC(=O)N(C3CC3)C2)cn1 (configuration not stated) | -6.93%
68 | CN(C)c1ncccc1CNC(=O)N1CCCC1c1cccs1 (configuration not stated) | -12%
69 | Cc1nc(C)n(CC2CCCCN2CC(=O)Nc2nnc(C)s2)n1 (configuration not stated) | -10.6%
70 | CCCc1nc(CN2CCCC(c3noc(C4CC4)n3)C2)no1 (configuration not stated) | -8.87%
71 | Cc1ccc(CC(=O)N2CCN(C3CCOC3=O)CC2)cc1 (configuration not stated) | -18.7%
72 | CCN(CC)CCNC(=O)c1cnc(C(C)(C)C)s1 | -8.94%
73 | CN(CCc1ccccn1)S(=O)(=O)N1CCCC1c1ccco1 (configuration not stated) | -14.8%
74 | CC(C)c1ncncc1C(=O)NCCN1CCCS1(=O)=O | -8.98%
75 | CCNc1cc2c(nn1)CCN(C(=O)c1ccnc(N(C)C)c1)C2 | -20.9%
76 | Cc1ccc(CN(C)C(=O)CN2CCOC(Cn3cncn3)C2)o1 (configuration not stated) | -7.98%
77 | CS(=O)(=O)NCc1cncc2c1CCN(C(=O)c1cccnc1)C2 | 5.12%
78 | O=C1[C@H]2CN(c3ncccn3)C[C@H]2CN1Cc1ccncc1 | -12.1%
79 | COCC1CN(Cc2csc(C)n2)Cc2nccn2C1 (configuration not stated) | 3.16%
80 | CCS(=O)(=O)N1CCC[C@]2(C(=O)N(C)C)CN(c3ccccn3)C[C@@H]2C1 | -8.93%
81 | CN1CC(=O)N(c2ccccc2)CC12CCN(C(=O)CC1CC1)C2 (configuration not stated) | 0.972%
82 | O=C(c1cccnc1)N1C[C@H]2CC[C@@H](C1)N(Cc1ncc[nH]1)C2 | -13.2%
